Assay results: publication PMC3009390 (Chemical biology & drug design, 2010)
Each block holds one compound with its values, some of them ahead of it.

Assays:
[1] = system: CD58 protein on Caco-2 cells; experiment: Fluorescence microscopy of binding to Caco-2 cells; assay type: cell-based, human; details: fixed Caco-2 cells, about 2 h incubation, magnification 20×
[2] = system: CD58 protein; experiment: 1D NMR titration: binding of peptides to CD58 protein; details: pH 7.0, 90% H2O/10% D2O, 291 K, 700 MHz, protein:peptide 1:80
Procedure, shortened: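 Recombinant CD58 extracellular domain was titrated in 10 µL aliquots into an NMR tube holding the test peptide. A 1D spectrum was recorded at each protein:peptide ratio from 1:1000 to 1:80 on a 700 MHz instrument at 291 K. Sample pH was set to 7.0 with NaOD in D2O. A control peptide was run the same way.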

[3] = system: RA; details: ref [41]; cited from earlier work

Compound: O=C1OC2(c3ccc(O)cc3Oc3cc(O)ccc32)c2ccc(N=C=S)cc21 [FITC, Fluoresceineisothiocyanate]
- binding observed by fluorescence microscopy [1]: non-specific binding of FITC was observed

- binding to CD58 protein by 1D NMR [2]: does not bind to protein CD58
- change of peptide 1D NMR amide resonances on adding CD58 [2]: no indication of amide resonances
Compound: KGKTDAISVKAI-NH2 [control peptide]

Compound: QYMRADEADSTLR [CII-3]
- RA suppression activity [3]: does not exhibit any RA suppression activity
